According to ChEMBL document CHEMBL1157691, “Synthesis and antiproliferative evaluations of certain 2-phenylvinylquinoline (2-styrylquinoline) and 2-furanylvinylquinoline derivatives” (Bioorg Med Chem, 2010):

Experiments:
MCF7 [1] = experiment: Antiproliferative activity against human MCF7 cells assessed as cell survival at 4 ug/mL after 72 hrs by MTS assay relative to control; assay type: functional; conditions: MCF7, 72 h, read-out: Survival
In short: (§1)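 Log-phase cells seeded at 5000 cells/mL/well in 24-well format. They were then exposed to test agents at a single concentration of 4.0 μg/mL for 72 h. Growth and viability were read by MTS assay.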

NCI-H460 = experiment: Antiproliferative activity against human NCI-H460 cells assessed as cell survival at 4 ug/mL after 72 hrs by MTS assay relative to control; assay type: functional; conditions: NCI-H460, 72 h, read-out: Survival; in short: as §1
SF-268 = experiment: Antiproliferative activity against human SF268 cells assessed as cell survival at 4 ug/mL after 72 hrs by MTS assay relative to control; assay type: functional; conditions: SF-268, 72 h, read-out: Survival; in short: as §1
[2] = Growth inhibition of human NCI60 cells; assay type: functional
MCF7 [3] = experiment: Antiproliferative activity against human MCF7 cells after 48 hrs by ATPlite assay; assay type: functional, cell-based; conditions: MCF7, 48 h
LNCaP = experiment: Antiproliferative activity against human LNCAP cells after 48 hrs by ATPlite assay; assay type: functional, cell-based
PC-3 = experiment: Antiproliferative activity against human PC3 cells after 48 hrs by ATPlite assay; assay type: functional, cell-based; conditions: PC-3, 48 h

Row | SMILES | viability at 4 µg/mL (MCF7 [1]) [%] | viability at 4 µg/mL (NCI-H460) [%] | viability at 4 µg/mL (SF-268) [%] | GI50 [2] [nM] | IC50 (MCF7 [3]) [nM] | IC50 (LNCaP) [nM] | IC50 (PC-3) [nM]
1 | Oc1cccc2ccc(/C=C/c3ccc(F)cc3)nc12 | 103 | 66 | 82 |  |  |  | 
2 | Oc1cccc2ccc(/C=C/c3ccco3)nc12 | 110 | 70 | 76 |  |  |  | 
3 | COc1cccc2c(Cl)cc(/C=C/c3ccccc3)nc12 | 99 | 109 | 81 |  |  |  | 
4 | N#Cc1ccc(/C=C/c2ccc3cccc(O)c3n2)cc1 | 107 | 66 | 90 |  |  |  | 
5 | Oc1ccc(/C=C/c2ccc3cccc(O)c3n2)cc1 | 108 | 52 | 78 |  |  |  | 
6 | O=[N+]([O-])c1ccc(/C=C/c2ccc3cccc(O)c3n2)cc1 | 89 | 52 | 77 |  |  |  | 
7 | COc1cccc2c(O)cc(/C=C/c3ccccc3)nc12 | 104 | 111 | 119 |  |  |  | 
8 | CO/N=C(/C)c1ccc(Nc2cc(/C=C/c3ccccc3)nc3ccccc23)cc1 | 108 | 79 | 112 |  |  |  | 
9 | Oc1cccc2ccc(/C=C/c3cccnc3)nc12 | 115 | 63 | 89 |  |  |  | 
10 | CC(=O)c1ccc(Nc2cc(/C=C/c3ccccc3)nc3ccccc23)cc1 | 83 | 52 | 107 |  |  |  | 
11 | COc1cccc2c(Nc3ccc(C(C)=O)cc3)cc(/C=C/c3ccccc3)nc12 | 95 | 75 | 114 |  |  |  | 
12 | CC(=O)c1ccc(Nc2c3ccccc3nc3occc23)cc1 |  |  |  | 25 |  |  | 
13 | CO/N=C(\C)c1ccc(Nc2cc(/C=C/c3ccc([N+](=O)[O-])o3)nc3ccccc23)cc1 | < 20 | < 20 | < 20 |  | 400 | 1040 | 520
14 | C/C(=N\O)c1ccc(Nc2cc(/C=C/c3ccc([N+](=O)[O-])o3)nc3ccccc23)cc1 | < 20 | < 20 | < 20 |  | 250 | 950 | 190
15 | Oc1cccc(/C=C/c2ccc3cccc(O)c3n2)c1O | 95 | 53 | 52 |  |  |  | 
16 | C/C(=N/O)c1ccc(Nc2cc(/C=C/c3ccccc3)nc3ccccc23)cc1 | 54 | 67 | 90 |  |  |  | 
17 | CO/N=C(/C)c1ccc(Nc2cc(/C=C/c3ccccc3)nc3c(OC)cccc23)cc1 | 97 | 87 | 97 |  |  |  | 
18 | CC(=O)c1ccc(Nc2cc(/C=C/c3ccc([N+](=O)[O-])o3)nc3ccccc23)cc1 | < 20 | < 20 | < 20 |  | 430 | 4120 | 450
19 | Oc1cccc2ccc(/C=C/c3ccccc3)nc12 | 110 | 55 | 72 |  |  |  | 
20 | Clc1cc(/C=C/c2ccccc2)nc2ccccc12 | 120 | 109 | 118 |  |  |  | 
21 | COc1cccc2c1C(=O)c1c(O)c3c(c(O)c1C2=O)C[C@@](O)(C(C)=O)C[C@@H]3O[C@H]1C[C@H](N)[C@H](O)[C@H](C)O1 [DAUNORUBICIN] |  |  |  | 44 |  |  | 
22 | COc1cccc2c(Nc3ccc(/C(C)=N\O)cc3)cc(/C=C/c3ccccc3)nc12 | 40 | < 20 | 63 |  |  |  | 
23 | Oc1cc(/C=C/c2ccccc2)nc2ccccc12 | 119 | 118 | 120 |  |  |  | 
24 | COc1cc(NS(C)(=O)=O)ccc1Nc1c2ccccc2nc2ccccc12 [AMSACRINE] |  |  |  | 440 |  |  | 
